MrgX1 allo act – positive allosteric modulators of MrgX1, primary screen, HEK293 cells, Fluo-4 calcium flux | Mas-related G-protein coupled receptor member X1 (Homo sapiens), Q96LB2 | FDSS; hits give high values | B-score at 10 µM | 310,000 tested, 0.63% active | AID 588675, 2011;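 active = plate-corrected calcium response at least 3 library SD above typical, normal starting fluorescence, not activating the receptor alone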;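 note: compound read alongside a low EC10 to EC30 dose of BAM8-22 agonist; peak minus trough fluorescence over baseline measured at the second addition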
Target sequence (Q96LB2 whole entry, looked up): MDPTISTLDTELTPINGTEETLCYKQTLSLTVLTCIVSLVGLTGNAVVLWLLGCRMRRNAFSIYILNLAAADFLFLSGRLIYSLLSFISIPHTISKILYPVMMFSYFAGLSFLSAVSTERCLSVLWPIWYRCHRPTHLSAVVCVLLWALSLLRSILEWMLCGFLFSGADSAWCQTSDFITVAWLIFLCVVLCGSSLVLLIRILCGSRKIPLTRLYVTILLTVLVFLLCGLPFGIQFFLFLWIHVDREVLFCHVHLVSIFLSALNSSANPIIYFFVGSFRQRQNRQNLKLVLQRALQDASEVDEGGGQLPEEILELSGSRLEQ
RGS4 act – RGS4 potentiators or activators, primary screen, cell-based, HEK293 M3R inducible RGS4, calcium flux; AID 463111, 2010; B-score at 10 µM; 310,000 tested, 0.92% active; carbachol calcium flux Fluo4; hits give low values;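 active = B-score of the integrated calcium signal more than 4 SD below the library mean, with starting fluorescence not abnormally high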;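 note: negative B-score means reduced calcium response which marks RGS4 activation or potentiation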
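test system = HEK293 cells with stable M3R and inducible RGS4 | schedule = recording 10 s baseline at 1 Hz, 100 s post-agonist | technique = Fluo4-AM (2 µM) calcium-flux fluorescence, kinetic read | measure = Agonist-evoked peak-minus-minimum fluorescence over baseline, integrated ratio, B score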
RGS4 block – RGS4 inhibitors, primary screen, cell-based, HEK293 M3R inducible RGS4, calcium flux | Fluo-4 calcium flux; hits give high values; triggered by carbachol at its EC20 | Regulator of G-protein signaling 4 (Homo sapiens), P49798 | AID 463165, 2010 | B-score at 10 µM | 310,000 tested, 0.45% active;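 active = B-score, a plate-corrected calcium signal, over three deviations above library mean, with baseline fluorescence within five deviations of library mean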;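 note: RGS4 expression induced by doxycycline in cells with stable M3 receptor; B-score is computed from the integrated fluorescence ratio over baseline after carbachol; higher B-score means a larger calcium signal and so more RGS4 inhibition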
Target sequence (P49798 whole entry, looked up): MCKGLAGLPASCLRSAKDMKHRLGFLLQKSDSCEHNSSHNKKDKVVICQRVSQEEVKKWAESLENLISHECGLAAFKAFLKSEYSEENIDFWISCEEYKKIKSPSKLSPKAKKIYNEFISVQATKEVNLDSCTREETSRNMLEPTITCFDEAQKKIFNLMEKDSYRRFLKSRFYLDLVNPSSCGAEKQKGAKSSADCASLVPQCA
MrgX1 antagonist – antagonists of human MrgX1 receptor, primary screen, HEK293 cells, Fluo-4 calcium flux. Mas-related G-protein coupled receptor member X1 (Homo sapiens), Q96LB2. B-score at 10 µM. 310,000 tested, 1.3% active. BAM8-22 antagonism; hits give low values;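 active = calcium-response B-score plate-corrected more than 3 library SD below zero, starting fluorescence within 5 deviations, no agonist response on first addition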;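 note: peak minus trough fluorescence over baseline after final BAM8-22 challenge near maximal dose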
MrgX1 agonist – agonists of human MrgX1 receptor, primary screen, HEK293 cells, Fluo-4 calcium flux; Mas-related G-protein coupled receptor member X1 (Homo sapiens), Q96LB2; Fluo-4 calcium fluorescence, agonist mode; hits give high values; B-score at 10 µM; 310,000 tested, 0.44% active;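 active = calcium response B-score plate-corrected fluorescence ratio at least 3 library SD, with starting fluorescence B-score inside 5 SD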
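System: HEK293 cells stably expressing human MrgX1 receptor; Dosing: test compound in the initial addition of three; Schedule: overnight plating, then 30 min 37 °C plus 30 min room-temperature dye loading; Detection: kinetic calcium dye fluorescence, Fluo-4 NW; Controls: per-plate positive and negative controls for Z′ factor.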
MrgX1 antag conf – MrgX1 receptor antagonists, duplicate retest, confirmation, HEK293 cells, Fluo-4 calcium flux; shares compounds with MrgX1 antagonist; BAM8-22 calcium flux; hits give low values; remaining BAM8-22 calcium response % of control (hits give low values), % at 10 µM; 2,300 tested, 19% active;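 active = remaining agonist calcium response no higher than 100% minus 3 SD of agonist-only control wells, with starting fluorescence near control levels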;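 note: agonist BAM8-22 given at a near maximal EC90 to ECmax level; peak minus minimum fluorescence divided by baseline after agonist addition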
HEK293 Ca flux – nonspecific calcium signal in parental HEK293, confirmation, counter-screen for MrgX1 antagonist project, parental HEK293 cells, Fluo-4 calcium flux; Fluo-4 calcium fluorescence, FDSS; AID 624111, 2012; shares compounds with MrgX1 antagonist; 4,000 tested, 2% active; fluorescence ratio F(max-min)/F0 at 10 µM;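 active = duplicate-averaged calcium fluorescence ratio at least three times the standard deviation of buffer wells, a nonspecific response in parental cells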
HEK293 Ca counter – calcium response in parental HEK293 cells, primary screen, counter-screen for MrgX1 allosteric activator project, cell-based, Fluo-4 calcium flux, duplicate | shares compounds with MrgX1 antagonist | Fluo-4 fluorescence ratio; hits give high values | fluorescence ratio F(max-min)/F0 at 10 µM | 4,000 tested, 0.4% active | AID 624114, 2012;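 active = calcium fluorescence ratio, averaged over duplicates, at least 3 SD of the buffer-well ratio, meaning a nonspecific response in receptor-free cells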;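 note: untransfected parental HEK293 lacking MrgX1 used as counterscreen for MrgX1 allosteric activators; fluorescence change taken during the second addition on a kinetic imager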
HEK293 Ca cntr2 – calcium response in parental HEK293 cells, primary screen, counter-screen for MrgX1 agonist project, cell-based, Fluo-4 calcium flux, duplicate, agonist mode | Fluo-4 calcium fluorescence (FDSS); hits give high values | AID 624115, 2012 | 4,000 tested, 8.7% active | shares compounds with MrgX1 antagonist | fluorescence ratio F(max-min)/F0 at 10 µM;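 active = calcium fluorescence ratio at least three times the spread of buffer wells, meaning a non-specific response in parental cells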
Hits are given with their value. Only some compounds are listed: those with a hit (about 3.5% of all), similar ones and a draw of the others.

Screening CCOC(=O)c1sc(NC(=O)CSc2nc(C)cc(C)c2C#N)c(C#N)c1C returned MrgX1 allo act inactive, RGS4 act inactive, RGS4 block inactive, MrgX1 antagonist -7.3, MrgX1 agonist inactive, MrgX1 antag conf inactive, HEK293 Ca flux inactive, HEK293 Ca counter inactive and HEK293 Ca cntr2 inactive.
`O=c1cc(NS(=O)(=O)c2ccccc2)nc(SCc2c(Cl)cccc2Cl)[nH]1` gave MrgX1 allo act inactive, RGS4 act inactive, RGS4 block inactive, MrgX1 antagonist -5.1, MrgX1 agonist inactive, MrgX1 antag conf inactive, HEK293 Ca flux inactive, HEK293 Ca counter inactive and HEK293 Ca cntr2 inactive.
For CCn1c(=S)sc2c(=O)n(CC(=O)Nc3ccc(OC)c(Cl)c3)c(C)nc21 the results were MrgX1 allo act inactive, RGS4 act inactive, RGS4 block inactive, MrgX1 antagonist inactive and MrgX1 agonist inactive.
`C=CCOn1c(=O)c(-c2ccc(F)cc2)[n+]([O-])c2ccccc21` gave RGS4 act inactive and RGS4 block inactive.
COc1ccc(OCC(=O)Nc2cccc(C(C)=O)c2)cc1 was read as MrgX1 allo act inactive, RGS4 act inactive, RGS4 block inactive, MrgX1 antagonist -6.3, MrgX1 agonist inactive, MrgX1 antag conf inactive, HEK293 Ca flux inactive, HEK293 Ca counter inactive and HEK293 Ca cntr2 inactive.
Cc1cccc(NC(=O)CSCC(=O)NCc2ccco2)c1 was read as MrgX1 allo act inactive, RGS4 act inactive, RGS4 block inactive, MrgX1 antagonist inactive and MrgX1 agonist inactive.
For COc1ccc(-c2nsc(SCC(=O)NCC3CCCO3)n2)cc1 (stereo not given) the results were MrgX1 allo act inactive, RGS4 act inactive, RGS4 block inactive, MrgX1 antagonist inactive and MrgX1 agonist inactive.
For Cc1ccc(/C=C/C(=O)c2ccccc2)cc1 the results were MrgX1 allo act inactive, RGS4 act inactive, RGS4 block inactive, MrgX1 antagonist inactive and MrgX1 agonist inactive.
For O=C(NC(=S)Nc1ccccc1N1CCOCC1)c1cccs1 the results were MrgX1 allo act inactive, RGS4 act inactive, RGS4 block inactive, MrgX1 antagonist -4.7, MrgX1 agonist inactive, MrgX1 antag conf inactive, HEK293 Ca flux inactive, HEK293 Ca counter inactive and HEK293 Ca cntr2 inactive.
For Cc1ccc(S(=O)(=O)NCCC(=O)NCc2ccco2)cc1 the results were MrgX1 allo act inactive, RGS4 act inactive, RGS4 block inactive, MrgX1 antagonist -4.6, MrgX1 agonist inactive, MrgX1 antag conf inactive, HEK293 Ca flux inactive, HEK293 Ca counter inactive and HEK293 Ca cntr2 inactive.
COc1ccccc1N1CCN(C(=O)C2CCCO2)CC1 (stereo not given) was read as MrgX1 allo act inactive, RGS4 act inactive, RGS4 block inactive, MrgX1 antagonist -8.2, MrgX1 agonist inactive, MrgX1 antag conf inactive, HEK293 Ca flux inactive, HEK293 Ca counter inactive and HEK293 Ca cntr2 inactive.
